PvdQ inh – blocks Pseudomonas aeruginosa PvdQ acylase activity; actives 0.063% (n = 340,000); AID 488965; purified PvdQ acylase, fluorescence plate reader; inhibition, % at 10 µM; in the data active = inhibition above about 30%, passing the limit was not always enough;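 note: 0% = vehicle neutral wells and 100% = reference inhibitor wells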
CAL PDZ FP-1 – CAL PDZ (human) peptide binding inhibition; purified CAL PDZ, TMR-peptide fluorescence polarization, 1 h; inhibition, % at 24.9 µM; actives 0.92% (n = 300,000); AID 602252;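 active = mean inhibition of at least 30% with at least half of replicates also reaching 30%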;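 note: 0% = DMSO neutral control and 100% = excess unlabeled competitor peptide PRC23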
CAL PDZ FP-2 – inhibitors of human CAL PDZ peptide binding. purified CAL PDZ, TMR-peptide fluorescence polarization, 1 h. actives 0.02% (n = 330,000). inhibition, % at 20 µM. Q9HD26. AID 504414;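 active = highest replicate inhibition of at least 40%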;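 note: plate controls were DMSO neutral control wells for no effect and unlabeled competitor peptide control wells for full effect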
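Assay system – tagged CAL PDZ protein CerCALP, purified · Timing – 1 h at RT · Compound – single point, 20 µM · Measured by – fluorescence polarization from S- and P-plane intensities, G-factor corrected · Evaluation – inhibition from polarization loss · Probe or stimulus – TMR reporter peptide T*-PRC34 · Buffer or medium – pH 7.4 phosphate-saline buffer, reducing agent, detergent, IgG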
CDK5 inh – inhibitors of human CDK5/p35 kinase; Q00535+Q15078; Recombinant CDK5/p35, ADP-Glo luminescence, 60 min; inhibition, % at 10 µM; actives 0.01% (n = 330,000); AID 488839;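 active = highest replicate inhibition of at least 50% and at least 75% of replicates reaching 50%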;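 note: plate controls were DMSO neutral control for no effect and GW8510 at 10 µM for full effect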
Target sequence (Q00535 whole entry, looked up): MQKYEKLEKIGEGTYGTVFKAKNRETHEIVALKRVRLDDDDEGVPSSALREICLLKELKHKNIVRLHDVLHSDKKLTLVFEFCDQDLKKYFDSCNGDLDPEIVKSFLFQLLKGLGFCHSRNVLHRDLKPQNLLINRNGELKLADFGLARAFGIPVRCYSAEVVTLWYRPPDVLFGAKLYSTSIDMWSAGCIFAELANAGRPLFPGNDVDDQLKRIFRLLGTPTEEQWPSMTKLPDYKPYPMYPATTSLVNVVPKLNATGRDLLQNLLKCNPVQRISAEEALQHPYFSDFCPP
Target sequence (Q15078 whole entry, looked up): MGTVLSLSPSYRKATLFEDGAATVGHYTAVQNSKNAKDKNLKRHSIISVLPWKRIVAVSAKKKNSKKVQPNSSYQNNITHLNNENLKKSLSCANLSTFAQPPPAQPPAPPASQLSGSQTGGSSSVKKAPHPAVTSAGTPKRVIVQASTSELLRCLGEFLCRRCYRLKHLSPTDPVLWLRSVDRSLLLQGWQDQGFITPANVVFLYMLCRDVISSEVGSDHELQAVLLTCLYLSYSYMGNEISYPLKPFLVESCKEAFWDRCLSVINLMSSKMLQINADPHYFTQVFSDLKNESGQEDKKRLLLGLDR
Glyco luc inh – blocks N-linked glycosylation in D54 reporter cells. D54 ERlucT glycosylation luciferase reporter, 24 h; percent of 100 nM tunicamycin response. reporter increase, % at 12.5 µM. actives 0.23% (n = 360,000). AID 588692;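 active = mean luciferase reporter signal, scaled so untreated is 0 and the glycosylation-blocking control 100, at or above a set limit in every replicate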;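 note: luciferase carries N-glycosylation sites so blocking glycosylation raises the light; 0% = median of neutral control wells and 100% = median of 100 nM tunicamycin wells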
Vif imaging – HIV Vif inhibition; actives 0.35% (n = 340,000); AID 602346; HEK293T cells, Vif self-association by quenched fluorescence, imaging, 24 h; inhibition, % at 7.49 µM; in the data active = inhibition above about 50%, passing the limit was not always enough
Active calls of the source: *. Hits are enriched below; roughly 1.4% of the tested compounds scored in any of these assays.

For COC(=O)c1c(NC(=O)COC(=O)CNC(=O)c2cccc(OC(F)F)c2)sc(C)c1C the results were Glyco luc inh 3 and Vif imaging -9.
Screening CC1CN(CCOc2ccc(F)cc2)CC(C)O1 (stereo unspecified) returned PvdQ inh -8, CAL PDZ FP-1 42*, CAL PDZ FP-2 0, CDK5 inh 0, Glyco luc inh 0 and Vif imaging 12.
Screening Cn1c(=S)[nH]c2scc(-c3cccs3)c2c1=O returned PvdQ inh -11, CAL PDZ FP-1 66*, CAL PDZ FP-2 -1, CDK5 inh 2, Glyco luc inh 7 and Vif imaging 3.
`CC(C)(C)NC(=O)c1cc(Cl)ccc1[N+](=O)[O-]` gave PvdQ inh 36*, CAL PDZ FP-1 -3, CAL PDZ FP-2 0, CDK5 inh -1 and Glyco luc inh 1.
For Cc1cc2nc(-c3ccc(SCC(=O)Nc4ccc(S(=O)(=O)NC5CC5)cc4)nc3)[nH]c2cc1C the results were PvdQ inh -6, CAL PDZ FP-1 -1, CAL PDZ FP-2 -1, CDK5 inh -5 and Glyco luc inh -8.
Screening COc1ccc(C2/C=C\CNCC(=O)N2Cc2ccc(F)cc2)cc1 (stereo unspecified) returned PvdQ inh -1, CAL PDZ FP-1 -2, CAL PDZ FP-2 1, CDK5 inh 0, Glyco luc inh 0 and Vif imaging 3.
`COc1ccc(NC(=O)NC2(C(=O)N3CCN(C)CC3)CCCCC2)cc1` gave PvdQ inh -7, CAL PDZ FP-1 61*, CAL PDZ FP-2 10, CDK5 inh 0, Glyco luc inh 2 and Vif imaging 19.
`O=[N+]([O-])c1cc(S(=O)(=O)C(F)(F)F)ccc1Sc1nc2ccccc2s1` gave PvdQ inh -9, CAL PDZ FP-1 3, CAL PDZ FP-2 0, CDK5 inh 1, Glyco luc inh 4 and Vif imaging 8.
`Cc1cc(NC(=O)CSC2=NS(=O)(=O)c3ccccc3N2)no1` gave PvdQ inh -16, CAL PDZ FP-1 1, CAL PDZ FP-2 0, CDK5 inh 1, Glyco luc inh 1 and Vif imaging -1.
`C=CCn1c(SCC(=O)NC2CCCCC2)nnc1-c1ccccn1` gave PvdQ inh -13, CAL PDZ FP-1 122*, CAL PDZ FP-2 0, CDK5 inh -3, Glyco luc inh -1 and Vif imaging -7.
For CCOc1cc(/C=N/NC(=O)c2ccncc2)ccc1OS(C)(=O)=O the results were PvdQ inh 0, CAL PDZ FP-1 2, CAL PDZ FP-2 0, Glyco luc inh -1 and Vif imaging -8.
`COc1ccccc1CN(C)C(=O)c1cc(S(=O)(=O)N2CCCCCC2)ccc1OC` gave Glyco luc inh 0 and Vif imaging 0.
`Cc1ccc(-c2nc(Nc3cccc(O)c3)c3ccccc3n2)cc1` gave PvdQ inh -15, CAL PDZ FP-1 -3, CAL PDZ FP-2 -2, CDK5 inh 1, Glyco luc inh 3 and Vif imaging 8.
CCCNC(=O)C1CCC(CNS(=O)(=O)c2ccc3c(c2)CC(C)N3C(C)=O)CC1 (stereo unspecified) was read as PvdQ inh -15, CAL PDZ FP-1 82*, CAL PDZ FP-2 0, CDK5 inh 1, Glyco luc inh 0 and Vif imaging 10.
Cc1cc(C)c(/C=N/NC(=O)c2nnn(-c3nonc3N)c2CN2CCC(C)CC2)c(C)c1 was read as PvdQ inh -18, CAL PDZ FP-1 38*, CAL PDZ FP-2 -1, CDK5 inh 1, Glyco luc inh -5 and Vif imaging -11.
`Cc1ccc(OCCn2cncn2)c([N+](=O)[O-])c1` gave PvdQ inh -15, CAL PDZ FP-2 -1, CDK5 inh 2, Glyco luc inh 1 and Vif imaging 4.
`COc1ccccc1NC(=S)NNC(=O)c1ccc(Cl)cc1Cl` gave PvdQ inh -7, CAL PDZ FP-1 49*, CAL PDZ FP-2 -1, CDK5 inh 2, Glyco luc inh 2 and Vif imaging 3.

Screens (PubChem)
